The values below come from PMC10433355 (ACS Omega, 2023).

Each structure is given as a SMILES string. Several values for one entry are separate records, joined by “and”; a condition that tells them apart may be missing. Identical values can stand only once.

One series deals with T1, COX-1 (Ovis aries, UniProt P05979).
T1 sequence (P05979 25-600): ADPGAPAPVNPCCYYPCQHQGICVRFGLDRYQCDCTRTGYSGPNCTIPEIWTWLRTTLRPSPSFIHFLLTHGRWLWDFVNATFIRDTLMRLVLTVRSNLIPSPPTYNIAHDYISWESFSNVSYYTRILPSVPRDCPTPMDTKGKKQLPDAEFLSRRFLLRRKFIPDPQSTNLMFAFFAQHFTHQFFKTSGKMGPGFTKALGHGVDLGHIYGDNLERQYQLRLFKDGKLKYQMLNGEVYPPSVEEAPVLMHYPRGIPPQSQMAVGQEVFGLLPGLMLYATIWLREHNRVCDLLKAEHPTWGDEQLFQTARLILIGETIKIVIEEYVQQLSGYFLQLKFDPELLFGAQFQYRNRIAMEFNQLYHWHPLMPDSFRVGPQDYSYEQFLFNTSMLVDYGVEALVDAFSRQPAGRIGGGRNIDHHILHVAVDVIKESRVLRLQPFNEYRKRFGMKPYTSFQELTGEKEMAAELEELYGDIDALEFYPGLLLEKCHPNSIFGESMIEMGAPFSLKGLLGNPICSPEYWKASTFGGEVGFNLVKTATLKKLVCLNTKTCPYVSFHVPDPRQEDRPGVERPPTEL
Description: In vitro COX-1 inhibition assay. Type of series: biochemical, ovine.

The target of the next series is T2, human recombinant COX-2 (Homo sapiens, UniProt P35354).
T2 sequence (P35354 18-604): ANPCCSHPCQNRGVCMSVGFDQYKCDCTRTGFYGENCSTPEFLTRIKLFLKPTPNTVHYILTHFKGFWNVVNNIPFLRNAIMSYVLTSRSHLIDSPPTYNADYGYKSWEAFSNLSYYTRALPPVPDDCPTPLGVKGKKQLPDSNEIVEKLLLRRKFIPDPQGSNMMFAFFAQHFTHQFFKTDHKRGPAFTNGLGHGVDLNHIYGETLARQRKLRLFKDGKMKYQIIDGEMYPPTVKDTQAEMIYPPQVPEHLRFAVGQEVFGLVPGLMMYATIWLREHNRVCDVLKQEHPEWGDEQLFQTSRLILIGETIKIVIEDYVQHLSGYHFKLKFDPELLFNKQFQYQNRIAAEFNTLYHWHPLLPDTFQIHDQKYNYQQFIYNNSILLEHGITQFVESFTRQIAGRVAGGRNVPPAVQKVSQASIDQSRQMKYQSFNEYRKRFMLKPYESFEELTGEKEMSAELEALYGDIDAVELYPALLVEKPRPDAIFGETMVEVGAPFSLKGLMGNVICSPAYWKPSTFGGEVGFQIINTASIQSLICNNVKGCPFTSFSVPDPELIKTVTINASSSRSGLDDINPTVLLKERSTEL
Description: In vitro COX-2 inhibition assay. Type of series: biochemical. To be noted: for SI (selectivity index / selectivity ratio): IC50 COX-1 divided by IC50 COX-2; for IC50: IC50 COX-2.

Series [1] can be described thus: MTS cytotoxicity assay, normal cell line LX-2. The format is cell-based. To be noted: human, LX-2 cells (normal cell line), CC50 LX-2, normal cell line. The method in brief:
(§1)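 LX-2 cells seeded at 1 × 10^3 cells/well and left 24 h at 37 °C. Exposed to test compound at 300, 100, 50 and 10 µM for 72 h at 37 °C, with 5-FU as positive control. […] Triplicate, mean ± SD.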

Another series concerns Hep3B. Description: MTS assay, hepatocellular carcinoma Hep3B. The format is cell-based. The following applies: Homo sapiens, 72 h, read-out: IC50 Hep3B. The method in brief: (§2)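 Cells grown in RPMI 1640 with 10% FBS, 1% penicillin/streptomycin and 1% L-glutamine, trypsinised and counted by hemocytometer. Seeded at 1 × 10^3 cells/well and left 24 h at 37 °C. Test compound added at 300, 100, 50 and 10 µM for 72 h at 37 °C, then removed. […] Triplicate, mean ± SD.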

A further series deals with HepG2. Nature of the series: MTS assay, hepatocellular carcinoma HepG2. Type of series: cell-based. The following applies: Homo sapiens, HepG2, 72 h, read-out: IC50 HepG2. The procedure, abridged: as §2
In another series the test system is HeLa. Description: MTS assay, cervical adenocarcinoma HeLa. To be noted: Homo sapiens, 72 h, read-out: IC50 HeLa. Type of series: cell-based. The procedure, abridged:
as §2
For orientation: Tetrazolium assays rely on reduction of a dye to a coloured formazan, in cell work by metabolically active cells.

A further series concerns MCF-7. Nature of the series: MTS assay, breast carcinoma MCF-7. The format is cell-based. To be noted: Homo sapiens, MCF7, 72 h, read-out: IC50 MCF-7. The method in brief:
as §2

In another series the test system is COLO205. Description: MTS assay, colon adenocarcinoma COLO205. The format is cell-based. To be noted: Homo sapiens, COLO 205, 72 h, read-out: IC50 COLO205. The method in brief:
as §2

The subject of the next series is CaCo-2. Description: MTS assay, colorectal adenocarcinoma Caco-2. The format is cell-based. The following applies: Homo sapiens, Caco-2, 72 h, read-out: IC50 CaCo-2. The procedure, abridged:
as §2

Another series has as its system B16F1. Description: MTS assay, melanoma B16F1. The format is cell-based. The following applies: Mus musculus, B16-F1, 72 h, read-out: IC50 B16F1. The procedure, abridged: as §2
The subject of the next series is Hek293t cells. Nature of the series: MTS cytotoxicity assay, normal cell line Hek293t. The following applies: read-out: CC50 Hek293t, 72 h. The format is cell-based. The procedure, abridged: as §2
The subject of another series is LX-2 cells. Nature of the series: MTS cytotoxicity assay, normal cell line LX-2. To be noted: read-out: CC50 LX-2, normal cell line. The format is cell-based. The procedure, abridged: as §1

For `COc1cccc(-c2nc(C)c(C(=O)Nc3cc(OC)c(OC)c(OC)c3)s2)c1` [2a, 2-(3-Methoxyphenyl)-4-methyl-N-(3,4,5-trimethoxyphenyl)thiazole-5-carboxamide], the IC50 at COX-1 was 2.65 ± 0.78 µM; on human recombinant COX-2 it was 0.95 µM and 0.958 µM; with Hep3B, more than 300 µM; with HepG2, 60.8 ± 2.76 µM; with HeLa it was more than 300 µM; in the series with MCF-7 it was more than 300 µM. Besides, the IC50 in the series on COLO205, in the series on CaCo-2 and with B16F1 was more than 300 µM in each case. Also, the “SI (selectivity index / selectivity ratio)” value at human recombinant COX-2 was 2.766 and 2.76. The CC50 at 72 h in series [1] was more than 300 µM.

Regarding `COc1cccc(-c2nc(C)c(C(=O)Nc3cc(OC)ccc3OC)s2)c1` [2h, N-(2,5-Dimethoxyphenyl)-2-(3-methoxyphenyl)-4-methylthiazole-5-carboxamide], the IC50 at COX-1 is 0.335 ± 0.19 µM; on human recombinant COX-2, 1.23 ± 0.85 µM; in the series on Hep3B it was more than 300 µM; with HepG2, more than 300 µM; in the series with HeLa, 250.8 ± 2.42 µM; in the series with MCF-7 it was more than 300 µM. The 50% inhibitory concentration (IC50) in the series with COLO205, in the series with CaCo-2 and in the series with B16F1 was more than 300 µM each time. The “SI (selectivity index / selectivity ratio)” value at human recombinant COX-2 is listed as 0.272. The CC50 at 72 h in series [1] is more than 300 µM.

For `COc1cccc(-c2nc(C)c(C(=O)Nc3cccc(C(F)(F)F)c3)s2)c1` [2j, 2-(3-Methoxyphenyl)-4-methyl-N-(3-(trifluoromethyl)phenyl)thiazole-5-carboxamide], the half-maximal inhibitory concentration (IC50) at COX-1 was 1.44 ± 0.51 µM; at human recombinant COX-2, 0.957 ± 0.17 µM; in the series with Hep3B, 299.2 ± 2.05 µM; in the series on HepG2, more than 300 µM; in the series with HeLa, more than 300 µM; with MCF-7 it was more than 300 µM. In addition, the 50% inhibitory concentration (IC50) in the series with COLO205, in the series with CaCo-2 and with B16F1 was more than 300 µM in each case. Moreover, at human recombinant COX-2, the “SI (selectivity index / selectivity ratio)” value was 1.507. This compound also showed a CC50 at 72 h in [1] of more than 300 µM.

Turning to `COc1cccc(-c2nc(C)c(C(=O)Nc3ccc(SC)cc3)s2)c1` [2e, 2-(3-Methoxyphenyl)-4-methyl-N-(4-(methylthio)phenyl)thiazole-5-carboxamide], the IC50 was 1.53 ± 0.92 µM against COX-1; 2.12 ± 1.48 µM on human recombinant COX-2; 202.1 ± 1.99 µM with Hep3B; more than 300 µM in the series on HepG2; 223 ± 2.58 µM in the series on HeLa; 163 ± 2.88 µM in the series on MCF-7. Further, the IC50 in the series on COLO205, with CaCo-2 and in the series on B16F1 was more than 300 µM in each case. For the same compound, at human recombinant COX-2, the “SI (selectivity index / selectivity ratio)” value turned out to be 0.723. Also, the CC50 at 72 h in series [1] is more than 300 µM.

Turning to `COc1cccc(-c2nc(C)c(C(=O)Nc3ccc(OC)c(OC)c3)s2)c1` [2c, N-(3,4-Dimethoxyphenyl)-2-(3-methoxyphenyl)-4-methylthiazole-5-carboxamide], the IC50 is 0.278 ± 0.02 µM against COX-1; 2.91 ± 1.08 µM at human recombinant COX-2; more than 300 µM in the series with Hep3B; more than 300 µM in the series on HepG2; more than 300 µM in the series on HeLa; more than 300 µM with MCF-7. Further, the IC50 in the series with COLO205, in the series with CaCo-2 and in the series on B16F1 was more than 300 µM in each case. The “SI (selectivity index / selectivity ratio)” value at human recombinant COX-2 is 0.095. The compound also displayed a CC50 at 72 h in series [1] of more than 300 µM.

As to `COc1cccc(-c2nc(C)c(C(=O)Nc3ccc(C(C)(C)C)cc3)s2)c1` [2b, N-(4-(tert-Butyl)phenyl)-2-(3-methoxyphenyl)-4-methylthiazole-5-carboxamide], the IC50 is 0.239 ± 0.18 µM at COX-1; 0.19 µM and 0.191 µM at human recombinant COX-2; more than 300 µM in the series on Hep3B; more than 300 µM in the series on HepG2; more than 300 µM with HeLa; more than 300 µM in the series on MCF-7. For the same compound, the IC50 with COLO205 was 30.8 ± 0.49 µM; in the series on CaCo-2 it was more than 300 µM; in the series with B16F1 it was 74.2 ± 2.44 µM. Moreover, at human recombinant COX-2, the “SI (selectivity index / selectivity ratio)” value is listed as 1.251. In addition, the CC50 in the series with Hek293t cells was 117 ± 2.05 µM. The compound also registered a CC50 at 72 h in [1] of 203.7 ± 1.89 µM.

On to `COc1cc(NC(=O)c2sc(-c3cccc(OC)c3)nc2C)cc(OC)c1` [2d, N-(3,5-Dimethoxyphenyl)-2-(3-methoxyphenyl)-4-methylthiazole-5-carboxamide], for which the IC50 on COX-1 was 1.57 ± 0.8 µM; at human recombinant COX-2, 2.3 ± 0.25 µM; in the series with Hep3B it was more than 300 µM; in the series with HepG2, more than 300 µM; in the series on HeLa, more than 300 µM; in the series with MCF-7 it was 144 ± 2.03 µM. In addition, the IC50 with COLO205, in the series on CaCo-2 and with B16F1 was more than 300 µM each time. The “SI (selectivity index / selectivity ratio)” value on human recombinant COX-2 is given as 0.685. In addition, the CC50 at 72 h in series [1] is more than 300 µM.

On to `COc1cccc(-c2nc(C)c(C(=O)Nc3ccccc3)s2)c1` [2f, 2-(3-Methoxyphenyl)-4-methyl-N-phenylthiazole-5-carboxamide], for which the IC50 against COX-1 is 2.06 ± 1.21 µM; at human recombinant COX-2, 3.26 ± 1.02 µM; with Hep3B it was more than 300 µM; in the series on HepG2 it was more than 300 µM; in the series with HeLa, more than 300 µM; in the series on MCF-7 it was more than 300 µM. Besides, the IC50 with COLO205, with CaCo-2 and in the series on B16F1 was more than 300 µM each time. Further, on human recombinant COX-2, the “SI (selectivity index / selectivity ratio)” value is 0.630. In addition, the CC50 at 72 h in [1] was more than 300 µM.

`O=c1[nH]cc(F)c(=O)[nH]1` [5-FU, reference compound]: the values for the CC50 in the series on Hek293t cells and in the series with LX-2 cells were 4.06 ± 1.82 µM and 8.45 ± 2.02 µM, respectively.

With `COc1cccc(-c2nc(C)c(C(=O)Nc3ccc(Oc4ccccc4OC)cc3)s2)c1` [2i, N-(4-(2-Methoxyphenoxy)phenyl)-2-(3-methoxyphenyl)-4-methylthiazole-5-carboxamide], the IC50 against COX-1 is 2.11 ± 1.08 µM; on human recombinant COX-2, 3.24 ± 1.11 µM; in the series on Hep3B, more than 300 µM; in the series on HepG2, more than 300 µM; with HeLa, more than 300 µM; in the series with MCF-7, more than 300 µM. The IC50 in the series with COLO205, with CaCo-2 and in the series on B16F1 was more than 300 µM throughout. Besides, at human recombinant COX-2, the “SI (selectivity index / selectivity ratio)” value is reported as 0.651. In addition, the cytotoxic concentration (CC50) at 72 h in [1] is more than 300 µM.

The term IC50 denotes the point on the concentration scale where inhibition reaches its midpoint. What is called CC50 is the concentration giving 50% cytotoxicity.
